Compound activity from PubChem.
KCNQ1 block: inhibitors of human KCNQ1 potassium channel | CHO-K1 KCNQ1, FluxOR thallium flux fluorescence; active compounds read high | B-score at 10 µM | 1.3% of 310,000 active;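 active means compounds whose thallium flux B-score, printed positive for inhibition, exceeds three library SD while starting fluorescence stays within three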;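 further: channel opened by potassium depolarization with thallium stimulus after 20 min compound exposure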
Target sequence (P51787 whole entry, looked up): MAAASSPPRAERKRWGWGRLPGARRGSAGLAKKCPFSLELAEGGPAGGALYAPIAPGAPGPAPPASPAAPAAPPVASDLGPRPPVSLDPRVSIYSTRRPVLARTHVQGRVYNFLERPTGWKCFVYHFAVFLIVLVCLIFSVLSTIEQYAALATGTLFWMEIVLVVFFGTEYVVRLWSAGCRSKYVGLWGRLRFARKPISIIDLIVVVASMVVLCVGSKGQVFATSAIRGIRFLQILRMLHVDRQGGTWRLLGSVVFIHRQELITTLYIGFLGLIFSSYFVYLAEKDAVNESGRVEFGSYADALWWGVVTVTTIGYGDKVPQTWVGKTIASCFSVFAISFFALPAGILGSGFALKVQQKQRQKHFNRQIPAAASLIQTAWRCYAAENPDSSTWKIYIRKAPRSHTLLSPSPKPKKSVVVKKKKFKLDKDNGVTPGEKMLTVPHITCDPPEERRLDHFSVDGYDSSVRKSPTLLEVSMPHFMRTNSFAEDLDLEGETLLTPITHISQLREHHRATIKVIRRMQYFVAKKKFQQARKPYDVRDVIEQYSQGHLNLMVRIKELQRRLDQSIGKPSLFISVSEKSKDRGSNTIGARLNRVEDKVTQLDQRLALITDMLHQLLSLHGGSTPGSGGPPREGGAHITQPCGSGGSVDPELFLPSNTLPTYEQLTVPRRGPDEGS
hERG protect: hERG (human) protection from proarrhythmic block; Q12809; CHO-hERG, FluxOR thallium flux, dofetilide IC70 present; activation (rescue from dofetilide block), less the hit threshold, % at 10 µM; 0.51% of 310,000 active; AID 1511;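 active means activation above the mean of controls blocked by dofetilide plus 5 SD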;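 further: thallium influx through hERG after potassium depolarization seen as dye fluorescence rise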
Mot1-301 SUMO: blocks SUMOylation pathway, rescuing yeast Mot1-301 growth; S. cerevisiae Mot1-301 growth rescue, ATP luminescence, 38.5C; percent above DMSO median, 100 means doubled; growth rescue, % at 18.8 µM; 1% of 320,000 active; AID 2716;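 active means every valid replicate shows activation above 250% relative to neutral control wells; inactive means the rest, any valid replicate at or below 250%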;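 further: OY570 slx delta 5 strain wells were the positive control but not used for scaling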
AI-2 QS mod: modulators of Vibrio harveyi AI-2 quorum sensing system; activity change, % at 7.5 µM; Vibrio harveyi JMH597 AI-2 luminescence/OD600 ratio, 9 h; active compounds read low; strain lacks LuxN and CqsS sensors; 0 = neutral-control median; 0.4% of 300,000 active; in the data active means activity change below about -75%, passing the limit was not always enough; inconclusive means no clear call, values can overlap the other calls;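 further: luminescence divided by OD600 gain over 9 h not by final OD600 alone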
Cl transport mod: KCC2 (human) Cl- transport modulation. B-score of Tl+ flux slope (higher = more flux/activation; lower = inhibition) at 10 µM. Q9H2X9. 2.2% of 190,000 active. KCC2 cells, thallium flux FluoZin-2 fluorescence;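 active means thallium flux slope and its plate-corrected score both differing from the plate sample mean at a set confidence after two filtering rounds, in either direction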;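 further: slope of fluorescence scaled to starting intensity during 10 to 20 s after thallium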
KCNQ1 act: potentiates or activates the human KCNQ1 potassium channel. P51787. CHO-K1 KCNQ1, thallium flux FluxOR fluorescence; active compounds read high. B-score at 10 µM. 0.35% of 310,000 active;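 active means fluorescence ratio B-score, a plate-corrected score, at least three library SD, with initial intensity B-score within 5 SD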
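Schedule – 37 °C overnight plating, 90-min dark dye load, 20-min compound pretreatment · System – stable KCNQ1 CHO-K1 line · Probe or stimulus – thallium- and potassium-containing depolarizing buffer · Measured by – kinetic FluxOR fluorescence, 10 s baseline plus 110 s post-stimulus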
KCC2 sec1: KCC2 (human) modulation, secondary assay; HEK293-KCC2, thallium flux, FluoZin2 fluorescence; active compounds read high; normalised thallium flux (F/F0 slope) at 10 µM; AID 1713; shares compounds with Cl transport mod; 15% of 3,700 active;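 active means thallium flux slope above the same plate's solvent-only control mean plus 3 SD; inconclusive means the two replicate wells disagree; inactive means no significant difference from solvent-only control wells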
KCC2 bumet counter: thallium flux persisting under bumetanide in KCC2 cells, counter-screen secondary assay | shares compounds with Cl transport mod | HEK293-KCC2 + bumetanide/ouabain, thallium flux FluoZin2; active compounds read high | normalized thallium flux at 10 µM | 49% of 3,700 active | AID 1714;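 active means thallium entry rate above the same plate's blocked-transporter control wells by more than 3 SD; inconclusive means the two repeat wells disagree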;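 further: raw slope of fluorescence over initial fluorescence between 10 and 20 s after thallium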
KCC2 secondary2: confirmation of human KCC2 transport modulators | shares compounds with Cl transport mod | HEK293-KCC2, thallium flux FluoZin2 fluorescence; actives lie on both sides; F/F0 rise rate, 10–20 s post-thallium | normalized thallium flux at 10 µM | 23% of 3,700 active | AID 1715;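 active means thallium flux slope more than 3 SD above or below the plate's solvent-only control mean, mostly below; inconclusive means the two repeat wells disagreed; inactive means no significant shift from solvent-only controls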;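 further: raw slope with 0.1% DMSO as baseline and bumetanide as block control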
HEK counter1: acts in parental HEK cells, KCC2 counter-screen. thallium flux rate (normalised fluorescence) at 10 µM. 46% of 3,700 active. HEK293 parental cells, thallium flux FluoZin2, ouabain; baseline-ratio fluorescence slope, 10–20 s after thallium. shares compounds with Cl transport mod;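 active means thallium flux rate significantly above the same plate's solvent-only control wells, beyond their mean plus 3 SD; inconclusive means the two replicate wells gave conflicting results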
KCC2 retest ouab: modulates human KCC2 on retest with ouabain; HEK293-KCC2, thallium flux FluoZin2 fluorescence; bidirectional: low = inhibitor, high = activator; raw Tl+ flux slope (below DMSO = inhibition, above = activation) at 10 µM; shares compounds with Cl transport mod; 48% of 3,700 active; AID 1717;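 active means thallium flux slope beyond 3 SD from same-plate DMSO control mean in most replicates, usually higher, sometimes lower; inconclusive means repeat tests gave conflicting results; inactive means no significant difference from controls in most replicates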;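 further: slope of initial-normalized fluorescence between seconds 10 and 20 after thallium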
HEK counter2: acts in parental HEK cells, second KCC2 counter-screen; shares compounds with Cl transport mod; AID 1718; HEK293 parental, thallium flux FluoZin-2 fluorescence slope; 33% of 3,700 active; thallium flux slope at 10 µM;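 active means thallium flux slope above the same plate's solvent-control mean plus 3 SD in both duplicate wells; inconclusive means duplicate wells that disagreed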;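 further: run without ouabain in cells lacking the KCC2 cotransporter; slope of fluorescence scaled to its starting value between 10 and 20 s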
Starred values were filed as active, the others as inactive; i = inactive; u = inconclusive; x = not tested or not shown. Rows were chosen to be rich in hits. Some 4.2% of all compounds tested hit in one or more screens of this group.

SMILES	KCNQ1 block	hERG protect	Mot1-301 SUMO	AI-2 QS mod	Cl transport mod	KCNQ1 act	KCC2 sec1	KCC2 bumet counter	KCC2 secondary2	HEK counter1	KCC2 retest ouab	HEK counter2
Cc1ccc(/C=N/n2c(-c3ccncc3)n[nH]c2=S)s1	i	-5	84	14	0.78	i	x	x	x	x	x	x
CC(C)CN(C(=O)CN(C)C(=O)c1ccco1)c1c(N)n(CC(C)C)c(=O)[nH]c1=O	i	-14	24	25	x	i	x	x	x	x	x	x
Cc1ccc(C(=O)Nc2ncc(Cc3ccc(F)cc3)s2)o1	i	-8	17	-20	-4.8*	i	0.0075	0.007	0.031	u	0.018	u
COc1ccc(-n2c(Cc3cc(=O)[nH]c(=O)[nH]3)nnc2SCc2ccccc2)cc1	i	-5	-6	-13	0.82	i	x	x	x	x	x	x
Cc1cccc(-c2nc(=S)c3c(o2)CCCC3)c1	i	-2	11	-10	53*	i	0.015*	0.03*	0.028	0.015*	u	u
Cn1c(NCc2ccco2)nc2c1c(=O)n(Cc1ccc(Br)cc1)c(=O)n2C	i	-3	-7	-1	0	i	x	x	x	x	x	x
CSc1ccc(CN2CCC(n3nccc3NC(=O)c3ccccc3C)CC2)cc1	i	-15	-6	2	x	i	x	x	x	x	x	x
O=c1c2c3c(sc2n2c(=S)[nH]nc2n1Cc1ccccc1)CN(Cc1ccccc1)CC3	x	x	x	x	-0.56	x	x	x	x	x	x	x
OCCC1CN(C2CCN(c3ccccc3)CC2)CCN1Cc1ccc(F)c(F)c1 (configuration not stated)	i	-15	-9	1	-0.29	i	x	x	x	x	x	x
O=C(NCCCCc1ccccc1)C1CC(c2ccccc2C(F)(F)F)=NO1 (configuration not stated)	i	-4	18	21	-4.2*	i	0.008	0.0044	0.023*	0.0064	0.016*	0.0098
COc1ccc(OC)c(NC(=O)CSc2nc(=O)n(Cc3ccccn3)c3c2CCC3)c1	i	-14	30	21	x	i	x	x	x	x	x	x
O=C(COC(=O)c1ccc(S(=O)(=O)Nc2ccccc2)cc1)NCCC1=CCCCC1	i	0	199	24	-0.1	i	x	x	x	x	x	x
NC(=S)N=Nc1c(O)n(CCCl)c2ccc(Br)cc12	i	-11	-4	3	29*	i	0.017*	0.069*	0.038	0.03*	0.042*	0.015*
CC1(C)Cc2c(C#N)c(N3CCN(C(=O)c4ccco4)CC3)nc(Cc3ccccc3)c2CO1	i	-12	-5	9	x	i	0.0085	0.0062	0.034	u	0.017*	0.011
O=C(c1cc(COc2c(F)cccc2F)on1)N1CCC(c2ccncc2)CC1	i	-18	23	19	x	i	u	0.0084*	u	0.0072	0.019*	0.01
Cc1ccc(/C=C/C(=O)c2ccccc2O)cc1	i	-7	-8	14	-0.21	i	x	x	x	x	x	x
Cc1cc(-c2nnc(SCC(=O)NC3CCCC3)o2)no1	i	-5	-17	9	7.1*	i	0.0071	0.0047	0.029	0.0072	0.018	0.01
Clc1ccc(CCNc2ncnc3nc[nH]c23)cc1	x	x	316	9	-1	x	x	x	x	x	x	x
CN(CC(=O)Nc1ccc(Cl)c(Cl)c1)C(=O)CC1OC(=O)c2ccccc21 (configuration not stated)	i	-15	-4	17	x	i	x	x	x	x	x	x
C[C@@H](C[C@@H](O)[C@H](O)C(C)(C)O)[C@@H]1CC[C@]2(C)C3=CC[C@H]4C(C)(C)C(=O)CC[C@]4(C)[C@H]3CC[C@@]12C	i	-17	11	8	4.8*	i	0.0052	0.031*	0.031	0.0077	u	0.011
O=C(Cc1csc(Nc2nc(=S)[nH]c3ccccc23)n1)N1CCN(c2cccc(Cl)c2)CC1	i	-14	6	11	25*	i	u	0.075*	0.036	0.03*	0.053*	0.014*
CCCCCC(=O)Nc1ccc(-c2csc(C)n2)cc1	i	-17	-14	11	-0.12	i	x	x	x	x	x	x
Cc1ccc(S(=O)(=O)NC(C)C(=O)NC2CCCCCC2)cc1 (configuration not stated)	i	-6	38	0	0.0074	i	x	x	x	x	x	x
N#C/C(=N\Nc1ccc(F)cc1)C(=O)C1CC1	i	-7	34	12	-1.6	i	x	x	x	x	x	x
Cc1cc(C=C2C(=O)c3ccccc3C2=O)c(C)n1-c1cccc(C(=O)O)c1	i	-25	-8	44	-5.4*	i	0.014	u	0.02*	0.0056*	0.01*	0.0083
CS(=O)(=O)N(CC(=O)NCCSCc1ccccc1)c1ccccc1F	i	0	-10	13	x	i	x	x	x	x	x	x
O=C(O)c1cc([N+](=O)[O-])ccc1N1CCC(Cc2ccccc2)CC1	i	-8	4	36	-4.6*	i	0.0081	u	u	0.0079	0.015*	0.011
O=C(NCCc1ccc(O)c(O)c1)C1COc2ccccc2O1 (configuration not stated)	i	-8	-9	1	x	i	x	x	x	x	x	x
CCCCC(c1nnnn1Cc1ccco1)N1CCN(c2nc3ccccc3s2)CC1 (configuration not stated)	i	-10	34	33	-6.9*	i	0.0092	0.0063	u	0.0067	0.015*	0.011
COc1cc2ccccc2cc1C(=O)OCc1nc2ccsc2c(=O)[nH]1	x	x	-10	x	x	x	x	x	x	x	x	x
